Assays:
DU-145 = assay: Cytotoxicity against human DU145 cells after 72 hrs by XTT assay; type: functional, cell-based; conditions: DU-145, 24 h, in the assay text read “after 24 hrs” for “after 72 hrs”
LNCaP = assay: Cytotoxicity against human LNCAP cells after 72 hrs by XTT assay; type: functional, cell-based; conditions: 24 h, in the assay text read “after 24 hrs” for “after 72 hrs”
Summary of the method: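 Prostate cancer cells in RPMI-1640 with 10% FBS, 37 °C, 5% CO2, grown to 70–80% confluence and treated at 0.1–100 µM for 24, 48 and 72 h. XTT labeling for 4 h at 37 °C, absorbance 450 nm (reference 650 nm) against control wells. IC50 derived from the mean of eight wells; taxol and cisplatin served as positive controls.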

| SMILES | IC50 (DU-145) | IC50 (LNCaP) |
| --- | --- | --- |
| C=C1OC(=O)/C(=C/CCCCCCCCCCCCCCCCCCCCCCCCCC)[C@@H]1O [ISOTENUIFOLIDE] | 84.1 µM | 42.7 µM |
| C=C1C=C(C(CCCCCCCCCCCCCCCCCCC)OC)C(=O)O1 (stereo not drawn) [TENUIFOLIDE B] | 246 µM | 22.2 µM |
| C=C1OC(=O)/C(=C\CCCCCCCCCCCCC)[C@@H]1O [OBTUSILACTONE A] | 68.4 µM | 36.4 µM |
| C=C1OC(=O)/C(=C\CCCCCCCCCCCCCCCCCCCCCCCCCC)[C@@H]1O [TENUIFOLIDE A] | 211 µM | 450 µM |
